Experimental data published in PMC3556220 (Biochimica et biophysica acta, 2012).

How the values were obtained:
BON cells [1] = conditions: cited from earlier work; for induction of apoptosis: BON cells
[2] = tested on: EGFR (Y^1068 phosphorylation); experiment: Western blot of EGFR Tyr^1068 phosphorylation in BON cells; assay type: cell-based, human; conditions: for inhibition of NT-stimulated EGFR Y^1068 phosphorylation by antioxidant: NAC or Tiron pre-treatment (one range for both); for inhibition of Bn-analogue-stimulated EGFR Y^1068 phosphorylation by antioxidant: NAC or Tiron pre-treatment; for stimulation of Y^1068 EGFR phosphorylation: Western blot, densitometry
Procedure, shortened: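 BON cells were stimulated with EGF 16 nM or peptides 1 µM for 30 min or over time courses; inhibitor sets used 1 h stimulation. Lysis was in pH 7.5 Triton/deoxycholate buffer with orthovanadate. Equal protein ran on 4–20% SDS-PAGE onto nitrocellulose. Probes: anti-phospho-EGFR Tyr1068 (1:1000, overnight 4 °C), tubulin loading control, HRP secondary, chemiluminescence on film, band densitometry. Mean ± SEM, 3–4 experiments.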

non-endocrine tumors = conditions: cited from earlier work
QGP-1 cells = experiment: [^3H]-Thymidine uptake, QGP-1 cell growth; assay type: cell-based, human; conditions: n = 6; for stimulation of cell growth, [^3H]-Thymidine incorporation: 24 h, serum-free medium, EGFR-dependent
Procedure, shortened: (§1)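 Plating: BON 1.5 × 10^5/well in DMEM/F12K; QGP-1 4 × 10^4/well in RPMI; both with 10% FBS. After 24 h, cells were serum-starved 24 h, then exposed 24 h to peptides/hormones with or without EGFR inhibitor at 1 µM. [3H]-thymidine was present for the final 6 h. Cells were washed in ice-cold PBS, precipitated in 5% TCA (30 min, 4 °C), dissolved in 0.5 N NaOH/0.5% SDS and scintillation-counted. Mean ± SEM, 6 experiments.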

BON cells [3] = experiment: MTT assay of BON cell growth; assay type: cell-based, human; conditions: for stimulation of BON cell growth, MTT assay: 24 h incubation, serum-free medium, read at 595 nm, mean of 6 experiments
Procedure, shortened: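 BON cells (5 × 10^3/well) were grown 24 h in DMEM/F12K + 10% FBS, washed with PBS, then exposed 24 h to peptides/hormones in serum-free DMEM/F12K, with or without EGFR inhibitor at 1 μM. MTT (1.2 mM final) was present for the last 3 h. Formazan was dissolved in 0.04 N HCl/isopropanol for 5 min at RT and absorbance read at 595 nm. Mean ± SEM, 6 experiments.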

[4] = tested on: progressive metastatic NETs; conditions: phase II trial, patients with progressive metastatic NETs; cited from earlier work
NCH720 cells = conditions: broncho-pulmonary NET cell line; cited from earlier work
KRJ-I cells = conditions: cited from earlier work
BON cells [5] = experiment: [^3H]-Thymidine uptake, BON cell growth; assay type: cell-based, human; conditions: 24 h incubation, serum-free medium, mean of 6 experiments
Procedure, shortened: as §1

HNSCC = conditions: cited from earlier work; for cell proliferation: HNSCC
[6] = tested on: non-small-cancer lung cells / lung cancer; conditions: cited from earlier work
[7] = tested on: rat insulinoma cell lines; conditions: cited from earlier work
BON cells [8] = experiment: BON cell growth, galanin and CCK/gastrin; assay type: cell-based, human; conditions: data not shown
Procedure, shortened: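 BON cells are grown in DMEM/F12K with 10% FBS, then washed and serum-starved, and test compound is added for 24 h. For the MTT read-out, 5×10^3 cells/well get 1.2 mM MTT (final) for the last 3 h, are lysed in 0.04N HCl/isopropanol, and are read at 595 nm. For thymidine uptake, 1.5×10^5 cells/well are starved 24 h and pulsed with [3H]-thymidine for the final 6 h. Samples are TCA-precipitated, solubilised in NaOH/SDS, and scintillation-counted.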

prostate cancer cells = conditions: cited from earlier work
[9] = tested on: pancreatic adenocarcinoma cells; conditions: cited from earlier work

## COc1cc2ncnc(Nc3cccc(Cl)c3)c2cc1OC [AG1478]
BON cells [1]
  induction of apoptosis: induces apoptosis
  BON cell basal proliferation: completely blocks BON cell basal proliferation
[2]; AG1478 1 μM, stimulant Bn-analogue, 30 min, n = 4
  inhibition of Bn-analogue-stimulated Y^1068 EGFR phosphorylation: inhibited completely
[2]; AG1478 1 μM, stimulant EGF, 30 min, n = 4
  inhibition of EGF-stimulated Y^1068 EGFR phosphorylation: 88%
[2]; AG1478 1 μM, stimulant NT, 30 min, n = 4
  inhibition of NT-stimulated Y^1068 EGFR phosphorylation: inhibited completely
non-endocrine tumors
  inhibition of cell growth stimulated by various GI hormones/neurotransmitters: able to inhibit cell growth
QGP-1 cells; AG1478 1 μM pre-treatment, [^3H]-Thymidine uptake
  inhibition of the increase of cell growth induced by the GI hormones: blocked the increase of cell growth
BON cells [3]; BON cells, AG1478 1 μM pre-treatment, 24 h, n = 6
  inhibition of growth stimulated by each GI hormone, EGF or TGFα, MTT assay: completely inhibited

## CN(C)CCCn1cc(C2=C(c3c[nH]c4ccccc34)C(=O)NC2=O)c2ccccc21 [GF 109203X]
[2]; GF 109203X pre-treatment, NT 1 μM, 1 h, n = 3
  inhibition of NT-stimulated EGFR Y^1068 phosphorylation by PKC inhibitor: 77%

## CNC(=O)[C@H](Cc1c[nH]c2ccccc12)NC(=O)[C@@H](CC(=O)NO)CC(C)C [GM 6001]
[2]; GM 6001 pre-treatment, Bn-analogue 1 μM, 1 h, n = 3
  reduction of Bn-analogue-stimulated EGFR Y^1068 phosphorylation by MMP inhibitor: 75%
[2]; GM 6001 pre-treatment, NT 1 μM, 1 h, n = 3
  reduction of NT-stimulated EGFR Y^1068 phosphorylation by MMP inhibitor: 60%

## COc1cc2ncnc(Nc3ccc(F)c(Cl)c3)c2cc1OCCCN1CCOCC1 [Gefitinib]
BON cells [1]
  induction of apoptosis: induces apoptosis
  BON cell basal proliferation: completely blocks BON cell basal proliferation
[4]
  tumor stabilization: stabilization of the tumors

## CC(=O)N[C@@H](CS)C(=O)O [N-acetylcysteine]
[2]; NT 1 μM, 1 h, n = 3
  inhibition of NT-stimulated EGFR Y^1068 phosphorylation by antioxidant: 37–45%
[2]; Bn-analogue 1 μM, 1 h, n = 3
  inhibition of Bn-analogue-stimulated EGFR Y^1068 phosphorylation by antioxidant: 85%

## COc1cc2ncnc(Nc3cccc(Br)c3)c2cc1OC [PD153035]
non-endocrine tumors
  inhibition of cell growth stimulated by various GI hormones/neurotransmitters: able to inhibit cell growth

## Nc1ncnc2c1cnn2-c1ccccc1 [PP3]
[2]; inhibitor 10 μM, Bn-analogue 1 μM, 1 h, n = 4
  reduction of Bn-analogue-stimulated Y^1068 EGFR phosphorylation: but not PP3, an inactive PP2 analogue
[2]; inhibitor 10 μM, NT 1 μM, 1 h, n = 4
  reduction of NT-stimulated Y^1068 EGFR phosphorylation: but not PP3, an inactive PP2 analogue

## O=S(=O)(O)c1cc(O)c(O)c(S(=O)(=O)O)c1 [Tiron]
[2]; NT 1 μM, 1 h, n = 3
  inhibition of NT-stimulated EGFR Y^1068 phosphorylation by antioxidant: 37–45%
[2]; Bn-analogue 1 μM, 1 h, n = 3
  inhibition of Bn-analogue-stimulated EGFR Y^1068 phosphorylation by antioxidant: 85%

## NCCc1c[nH]c2ccc(O)cc12 [serotonin]
NCH720 cells
  cell proliferation: stimulates cell proliferation
KRJ-I cells
  cell proliferation of KRJ-I: stimulates cell proliferation

## EGF: Human EGF (Recombinant, E. coli)
BON cells [1]
  growth of BON cells: can stimulate growth of both KRJ-I cells and BON cells
BON cells [1]; previous studies
  stimulation of BON cell proliferation (previous studies): stimulates cell proliferation
[2]; 16 nM, 30 min, n = 4
  stimulation of Y^1068 EGFR phosphorylation: significantly stimulated
[2]; EGF
  peak time of Y^1068 EGFR tyrosine phosphorylation: 2 min
[2]; EGF 16 nM, n = 4
  t1/2 of Y^1068 EGFR phosphorylation: 3 min
KRJ-I cells
  growth of KRJ-I cells: can stimulate growth of both KRJ-I cells and BON cells
BON cells [5]
  growth stimulated, [^3H]-Thymidine assessment: 32%
QGP-1 cells
  stimulation of cell growth, [^3H]-Thymidine incorporation: able to stimulate BON cell growth, as well as in QGP-1 cells
BON cells [3]
  stimulation of BON cell growth, MTT assay: 30%

## NMB: stimulates cell proliferation in non-small-cancer lung cells
HNSCC
  cell proliferation: stimulate cell proliferation
[6]
  cell proliferation: stimulate cell proliferation

## TGFα: TGFα, BioVision
[2]; 3.6 nM, 30 min, n = 4
  stimulation of Y^1068 EGFR phosphorylation: significantly stimulated
KRJ-I cells
  growth of KRJ-I cells: increase cell growth
BON cells [5]
  growth stimulated, [^3H]-Thymidine assessment: 42%
QGP-1 cells
  stimulation of cell growth, [^3H]-Thymidine incorporation: stimulated cell growth
BON cells [3]
  stimulation of BON cell growth, MTT assay: 40%

## TGFβ
KRJ-I cells
  growth of KRJ-I cells: increase cell growth

## [DTyr^6, β Ala^11, Phe^13, Nle^14]Bn (6–14) [Bn-analogue]
[2]; 1 μM, 30 min, n = 4
  stimulation of Y^1068 EGFR phosphorylation: significantly stimulated
[2]; 1 μM, n = 4
  maximal increase of EGFR Y^1068 phosphorylation, dose-response: 2.4 fold
[2]; Bn-analogue or NT
  peak time of Y^1068 EGFR tyrosine phosphorylation: 60 min
[2]; time course, 1 μM, 62 min (NT data not shown), n = 4
  increase of EGFR phosphorylation at 62 min: 3.4 fold
QGP-1 cells
  stimulation of cell growth, [^3H]-Thymidine incorporation: stimulated cell growth

## bombesin
HNSCC
  cell proliferation: stimulate cell proliferation
[6]
  cell proliferation: stimulate cell proliferation

## bradykinin (RPPGFSPFR; Bradykinin; UniProt P01042 381-389, looked up)
HNSCC; through its B2 receptor
  growth of HNSCC: stimulates growth of HNSCC
[2]; 1 μM, 30 min, n = 4
  stimulation of Y^1068 EGFR phosphorylation: significantly stimulated
QGP-1 cells
  stimulation of cell growth, [^3H]-Thymidine incorporation: able to stimulate BON cell growth, as well as in QGP-1 cells

## epiregulin: epiregulin, an EGFR ligand
[7]
  cell growth: stimulates cell growth

## galanin (GWTLNSAGYLLGPHAVGNHRSFSDKNGLTS; Galanin; UniProt P22466 33-62, looked up)
BON cells [8]
  effect on cell growth: did not exert any effect on cell growth

## neurotensin [NT]
Prostate cancer cells
  cell growth: stimulate cell growth
[2]; 1 μM, 30 min, n = 4
  stimulation of Y^1068 EGFR phosphorylation: significantly stimulated
[2]; 1 μM, n = 4
  maximal increase of EGFR Y^1068 phosphorylation, dose-response: 2.6 fold
[2]; Bn-analogue or NT
  peak time of Y^1068 EGFR tyrosine phosphorylation: 60 min
[9]
  cell growth: stimulate cell growth
QGP-1 cells
  stimulation of cell growth, [^3H]-Thymidine incorporation: stimulated cell growth
